# In the library only some 1.7% were active in any assay of this set; here they are far more common.
# DNMT1 inh – DNMT1 (human) enzyme inhibition | P26358 | DNMT1 molecular beacon, Hinp1I cleavage, fluorescence | inhibition (reported as % activation of signal), % at 10 µM | 360,000 tested, 0.83% active | AID 588458; in the data active = inhibition above about 50%
# Target sequence (P26358 504-1616 limits assumed): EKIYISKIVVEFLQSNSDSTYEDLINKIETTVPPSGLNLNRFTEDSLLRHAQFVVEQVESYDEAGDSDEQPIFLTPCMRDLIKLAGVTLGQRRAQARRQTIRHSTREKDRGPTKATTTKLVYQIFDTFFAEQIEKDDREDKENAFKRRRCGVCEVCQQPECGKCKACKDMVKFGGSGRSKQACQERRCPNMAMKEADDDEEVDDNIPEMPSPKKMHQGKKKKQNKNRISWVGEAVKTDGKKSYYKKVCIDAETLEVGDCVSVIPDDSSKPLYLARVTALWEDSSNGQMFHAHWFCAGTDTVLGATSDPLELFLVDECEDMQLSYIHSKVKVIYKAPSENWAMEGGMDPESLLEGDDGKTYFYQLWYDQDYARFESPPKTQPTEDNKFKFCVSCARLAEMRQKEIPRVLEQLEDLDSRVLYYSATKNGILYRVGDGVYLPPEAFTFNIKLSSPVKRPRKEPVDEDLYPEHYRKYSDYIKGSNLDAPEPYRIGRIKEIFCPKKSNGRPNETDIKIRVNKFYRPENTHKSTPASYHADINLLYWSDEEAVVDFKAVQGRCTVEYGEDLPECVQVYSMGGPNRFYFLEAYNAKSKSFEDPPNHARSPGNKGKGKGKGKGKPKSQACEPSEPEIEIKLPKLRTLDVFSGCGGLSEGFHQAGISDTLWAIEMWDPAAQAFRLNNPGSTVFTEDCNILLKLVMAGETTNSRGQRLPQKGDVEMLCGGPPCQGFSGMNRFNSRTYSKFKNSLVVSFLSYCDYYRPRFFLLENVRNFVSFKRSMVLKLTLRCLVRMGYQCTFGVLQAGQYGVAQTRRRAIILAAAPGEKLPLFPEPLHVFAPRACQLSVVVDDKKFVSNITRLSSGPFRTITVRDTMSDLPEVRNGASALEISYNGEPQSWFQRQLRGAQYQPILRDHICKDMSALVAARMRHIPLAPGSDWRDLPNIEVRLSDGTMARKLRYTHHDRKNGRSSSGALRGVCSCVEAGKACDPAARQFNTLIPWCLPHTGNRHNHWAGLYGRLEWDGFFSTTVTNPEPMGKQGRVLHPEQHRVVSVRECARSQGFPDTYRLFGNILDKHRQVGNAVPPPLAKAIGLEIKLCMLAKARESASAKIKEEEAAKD
# LMPTP inh – LMPTP (human) inhibition; P24666; recombinant LMPTP-A, OMFP fluorogenic substrate, fluorescence intensity; inhibition, % at 20 µM; 360,000 tested, 0.22% active;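 active = compounds that cut the enzyme signal by at least half of the control window in the single-dose screen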;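 also: plate controls were DMSO wells with enzyme plus substrate for no effect and substrate without enzyme for full effect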
#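 Test system: LMPTP-A phosphatase enzyme. Amount: LMPTP-A at 0.625 nM final in the reaction. Reagent: OMFP substrate, 400 µM final. Times: 50 min at room temperature. Signal: endpoint fluorescence intensity from OMFP dephosphorylation. Read-out basis: % inhibition. Benchmarks: no-enzyme and uninhibited controls.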
# Scp1 inh – inhibitors of human Scp-1 phosphatase. Recombinant Scp1, phosphopeptide, malachite green phosphate absorbance. 340,000 tested, 0.88% active. AID 493091. inhibition, % at 20 µM;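 active = inhibition above about 50% at 20 µM, limit read from the data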;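 also: plate controls were DMSO wells with enzyme for no effect and wells lacking enzyme for full effect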
#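 Incubation: 45 min enzyme reaction at room temperature / System: truncated SCP-1 phosphatase (76-261aa) / Reagent: Phospho 17-mer peptide substrate / Buffer or medium: Acidic Tris acetate buffer with magnesium and detergent / Signal: absorbance at 630 nm / Doses: one concentration, 20 µM, with 1.0% DMSO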
# SUMO1 PPI mod – modulators of human SUMO1-mediated protein-protein interactions | inhibition, % at 20 µM | SUMO1 binding to a labelled peptide, TR-FRET, 1 h | 360,000 tested, 0.33% active | P63165 | AID 602429; in the data active = inhibition above about 37%
# STEP block – blocks human striatal-enriched tyrosine phosphatase | P54829 | recombinant STEP, OMFP fluorogenic substrate, fluorescence | inhibition, % at 20 µM | 360,000 tested, 0.25% active;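 active = inhibition at 20 µM, scaled per plate between control wells, above about 37%, limit read from the data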;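 also: 0% = DMSO with enzyme and substrate and 100% = substrate only without enzyme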
#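 Assay system: isolated STEP enzyme. Buffer or medium: pH 6.0 Bis-Tris with DTT and Tween 20. Also added: fluorogenic phosphatase substrate OMFP at 25 µM final. Dosing: 20 µM, 1% DMSO. Timing: 20 min reaction, room temperature, in the dark. Measured by: fluorescence intensity, excitation 480 nm, emission 540 nm. Evaluation: normalized % inhibition.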
# DNMT1 interf DR – counter-screen for DNMT1 inhibitors: spectral interference, dose response. shares compounds with DNMT1 inh. molecular beacon fluorescence. IC50, µM. 200 tested, under 10 active. AID 602382
# DNMT1 inh conf – DNMT1 inhibition confirmation, single concentration; AID 602385; DNMT1 molecular beacon HinP1I cleavage, fluorescence; shares compounds with DNMT1 inh; 2,300 tested, 8% active; inhibition, % at 10 µM;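 active = average inhibition of at least 30% in the single-concentration confirmation test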
# DNMT1 interf – beacon fluorescence artifact counter-screen | shares compounds with DNMT1 inh | DNMT1 molecular beacon spectral interference counterscreen, fluorescence 485/520 | activation (fluorescence interference), % at 10 µM | 2,300 tested, 1% active;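 active = activation of at least 30% at 10 µM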;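 also: DNMT1 catalytic domain with a HinP1I cleavage step and a FAM/dabcyl DNA beacon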
# STEP conf – STEP (human) phosphatase inhibition, single concentration confirmation; inhibition, % at 20 µM; 520 tested, 32% active; shares compounds with STEP block; recombinant STEP, OMFP fluorogenic substrate, fluorescence;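 also: 0% = enzyme with substrate plus DMSO and 100% = substrate without enzyme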
# Active calls of the source: *; x = no result shown. Unless noted, no rule for the calls is given here.
SMILES,DNMT1 inh,LMPTP inh,Scp1 inh,SUMO1 PPI mod,STEP block,DNMT1 inh conf,DNMT1 interf,others
COC(=O)C1=C(c2ccc(-c3ccccc3)c(F)c2)C[C@@H]2CC[C@H]1N2C(=O)NCc1cccc2ccccc12,-4.3,3.7,-6.5,2.5,2.9,x,x,
C=C1C(C)C2C(Cc3ccccc3)NC(=O)C23OC(=O)/C=C/C(O)CCCC(C)C/C=C/C3C1O (stereo unspecified),4.0,-2.0,-0.3,-0.5,-4.9,x,x,
CCCNC(=O)c1c(N)n(CC2CCCO2)c2nc3ccccc3nc12 (stereo unspecified),60.5*,4.0,7.2,44.4*,4.8,2.1,4.5,
Cc1ccc(Cn2cc(C=O)c(-c3ccc(C)cc3)n2)cc1,2.3,3.3,-9.6,3.4,73.5*,x,x,STEP conf=26.8*
CC1CC(OP(O)(=S)c2ccc(N(C)C)cc2NC(=O)c2cccs2)CC(C)(C)C1 (stereo unspecified),-12.7,1.2,-3.5,-1.7,3.9,x,x,
O=C1NC(=S)N(c2ccccc2)C(=O)/C1=C/c1ccco1,93.5*,6.8,93.2*,53.9*,39.8,82.0*,-10.9,DNMT1 interf DR=>99
Cc1cc(/C=C2\C(=O)NC(=O)N(c3cccc(F)c3)C2=O)c(C)n1-c1cc(C(=O)O)cc(C(=O)O)c1,74.9*,0.4,39.1,25.6,8.8,9.7,4.1,
COc1cccc(N2C(=O)/C(=C/c3ccc(C)o3)C(=O)NC2=S)c1,61.6*,1.1,39.5,19.7,3.6,0.1,1.6,
CCn1c(NN=O)nc2ccccc21,0.6,4.2,12.3,-7.5,-0.1,x,x,
C=CCSc1nc2c(c(-c3ccsc3)c1C#N)CN(C)CC2,51.9*,23.4,-3.8,-44.4,1.2,1.5,2.8,
O=C1NC(=S)NC(=O)C1=Cc1cccn1-c1ccc(O)cc1,84.3*,32.4,55.5*,11.3,3.1,65.0*,-4.3,DNMT1 interf DR=>99
Cc1cc(/C=C2\C(=O)NC(=O)N(c3cccc(Br)c3)C2=O)c(C)n1C,8.4,0.4,-13.8,0.9,-3.3,x,x,
c1cc2c(cc1-c1ccc3c(c1)OCO3)CNCc1cnnn1-2,6.7,-0.4,x,-2.7,-0.3,x,x,
O=P(O)(O)COc1ccccc1O,1.3,-0.9,-0.4,4.1,4.3,x,x,
CN1C(=O)/C(=C/c2cccn2-c2ccc3ccccc3c2)C(=O)NC1=S,80.7*,5.8,-4.3,15.1,5.9,3.6,-3.5,
CN1CCC2(CC1)N=C(c1ccc(F)cc1)C(=S)N2,1.1,0.9,-1.3,-2.9,78.3*,x,x,STEP conf=27.8*
CC[C@H]1CN2CCC1C[C@@H]2[C@@H](O)c1ccnc2ccc(OC)cc12 (stereo partly specified),2.4,0.5,4.8,2.0,0.5,x,x,
Cc1cc(C)cc(N2C(=O)NC(=O)/C(=C\c3cccn3-c3ccc(Cl)cc3)C2=O)c1,16.7,-0.6,-10.1,6.8,1.0,x,x,
Nc1c(C(=O)OC2CCCCC2)c2nc3ccccc3nc2n1CC1CCCO1 (stereo unspecified),-20.9,3.6,-0.1,18.8,6.7,x,x,
CC[C@H]1CN2CCC1C[C@H]2[C@H](O)c1ccnc2ccc(OC)cc12 (stereo partly specified),44.8,65.1*,-8.8,55.5*,48.2*,x,x,STEP conf=9.4
O=C1NC(=O)N(Cc2ccccc2)C(=O)/C1=C/C=C/c1ccco1,89.7*,1.7,-10.6,19.1,0.7,1.9,0.8,
CC(C)OCCCNC(=O)c1c(N)n(CC2CCCO2)c2nc3ccccc3nc12 (stereo unspecified),85.2*,12.9,0.5,40.4*,4.0,0.6,8.8,
CC(C)N1C(=O)/C(=C/C=C/c2ccco2)C(=O)N(Cc2ccco2)C1=O,108.7*,4.7,69.9*,8.1,2.5,26.7,-0.3,DNMT1 interf DR=>99
